Active and inactive are the calls of the source. The rule behind the calls is not given here.
Assays:
[1] = Retention time of the compound by HPLC method; type: physicochemical
Method in brief: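 Reversed-phase HPLC with a gradient of acetonitrile and water, both containing 0.1% formic acid, at 1 mL/min. Gradient ran 5% to 95% acetonitrile over 0–15 min, then held at 95% from 15 to 25 min. Injection volume 50 µL.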

[2] = Stability in PBS at pH 6 assessed as compound remaining after 24 hrs by HPLC analysis; type: physicochemical; settings: read-out: Stabilty
Method in brief: (§1)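 Co-prodrug stock diluted in 10 mM PBS at pH 7.4 or 6.0 and held at 37 °C. Sampled at 0.5, 1, 2, 3, 4, 6, 12 and 24 h. Intact co-prodrug, released PTX and released SAHA resolved by RP-HPLC. Amounts taken from external-standard concentration curves.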

MCF7 = assay: Cytotoxicity against human MCF7 cells after 72 hrs by SRB assay; type: functional, cell-based; settings: MCF7, 72 h
[3] = Half life in mouse plasma by HPLC analysis; type: ADME, cell-free
Method in brief: (§2)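 Co-prodrug diluted into human or mouse plasma and incubated at 37 °C. Sampled at 0.5, 1, 2, 3, 4, 5 and 6 h. Each aliquot quenched with an equal volume of cold acetonitrile and centrifuged. Supernatant analysed by RP-HPLC, with compounds quantified against an external-standard concentration–area curve.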

[4] = Half life in human plasma by HPLC analysis; type: ADME, cell-free; method in brief: as §2
HCT-116 = assay: Cytotoxicity against human HCT-116 cells after 72 hrs by SRB assay; type: functional, cell-based; settings: HCT-116, 72 h
NCI/ADR-RES = assay: Cytotoxicity against human MCF7/ADR cells after 72 hrs by SRB assay; type: functional, cell-based
[5] = target: T1, Histone deacetylase (Homo sapiens) (UniProt Q13547+O15379+Q9UBN7+Q92769+Q9UQL6+Q8WUI4+Q9BY41+Q96DB2+P56524+Q9UKV0+Q969S8); assay: Inhibition of HDAC in human MCF7 cells assessed as increase in tubulin acetylation measured after 10 to 24 hrs by Western blot analysis; type: cell-based; settings: time hrs 10-24
Method in brief: (§3)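 Cells in logarithmic phase seeded in 6-well plates and cultured overnight. Compound exposure at 37 °C for 10 h and 24 h, with untreated cells as control. Cells lysed in RIPA buffer and lysates boiled. Proteins separated by SDS-PAGE and semidry-transferred to nitrocellulose. Membranes probed with primary antibody overnight at 4 °C, then HRP-conjugated secondary antibody for 1 h at room temperature. Detection by chemiluminescence imaging.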

[6] = target: T1, Histone deacetylase (Homo sapiens); assay: Inhibition of HDAC in human HCT-116 cells assessed as increase in tubulin acetylation measured after 10 to 24 hrs by Western blot analysis; type: cell-based; settings: time hrs 10-24; method in brief: as §3
[7] = target: T1, Histone deacetylase (Homo sapiens); assay: Inhibition of HDAC in human MCF7/ADR cells assessed as increase in tubulin acetylation measured after 10 to 24 hrs by Western blot analysis; type: cell-based; settings: NCI/ADR-RES, time hrs 10-24; method in brief: as §3
[8] = Drug degradation in PBS assessed as SAHA release at pH 7.4 after 48 hrs by HPLC analysis; settings: buffer, pH 7.4, 48 h
[9] = Drug degradation in PBS assessed as PTX release at pH 7.4 after 48 hrs by HPLC analysis; settings: buffer, pH 7.4, 48 h
[10] = Half life of compound in PBS buffer at pH 7.4 by HPLC analysis; type: physicochemical; method in brief: as §1

Row | SMILES | Retention_time [1] [min] | remaining at 24 h [2] [%] | IC50 (MCF7) [nM] | half-life [3] [min] | half-life [4] [min] | IC50 (HCT-116) [nM] | IC50 (NCI/ADR-RES) [nM] | inhibition [5] | inhibition [6] | inhibition [7] | Drug degradation [8] [%] | Drug degradation [9] [%] | half-life [10] [min]
1 | CC(=O)O[C@H]1C(=O)[C@@]2(C)[C@H]([C@H](OC(=O)c3ccccc3)[C@]3(O)C[C@H](OC(=O)[C@H](OC(=O)CCC(=O)O)[C@@H](NC(=O)c4ccccc4)c4ccccc4)C(C)=C1C3(C)C)[C@]1(OC(C)=O)CO[C@@H]1C[C@@H]2O | 13.63 |  |  |  |  |  |  |  |  |  |  |  | 
2 | CC(=O)O[C@H]1C(=O)[C@@]2(C)[C@H]([C@H](OC(=O)c3ccccc3)[C@]3(O)C[C@H](OC(=O)[C@H](OC(=O)CCC(=O)ONC(=O)CCCCCCC(=O)Nc4ccccc4)[C@@H](NC(=O)c4ccccc4)c4ccccc4)C(C)=C1C3(C)C)[C@]1(OC(C)=O)CO[C@@H]1C[C@@H]2O | 15.06 | > 85 | 62.4 | 30 | 30 | 144 | 4020 |  |  |  |  |  | 
3 | CC(=O)O[C@H]1C(=O)[C@@]2(C)[C@H]([C@H](OC(=O)c3ccccc3)[C@]3(O)C[C@H](OC(=O)[C@H](O)[C@@H](NC(=O)c4ccccc4)c4ccccc4)C(C)=C1C3(C)C)[C@]1(OC(C)=O)CO[C@@H]1C[C@@H]2O [PACLITAXEL] | 13.81 |  | < 1.5 |  |  |  | > 10000 | Active | Active | Active |  |  | 
4 | CC(=O)O[C@H]1C(=O)[C@@]2(C)[C@H]([C@H](OC(=O)c3ccccc3)[C@]3(O)C[C@H](OC(=O)[C@H](OC(=O)CNC(=O)ONC(=O)CCCCCCC(=O)Nc4ccccc4)[C@@H](NC(=O)c4ccccc4)c4ccccc4)C(C)=C1C3(C)C)[C@]1(OC(C)=O)CO[C@@H]1C[C@@H]2O | 14.62 | > 85 | 1.5 | 30 | 30 | 9.55 | 1380 | Active | Active | Active | 56.8 | 50.3 | 120
5 | O=C(CCCCCCC(=O)Nc1ccccc1)NO [VORINOSTAT] | 8.42 |  |  |  |  |  |  |  |  |  |  |  | 
